Results as given in ChEMBL document CHEMBL4414663, “Pyrazole-4-Carboxamide (YW2065): A Therapeutic Candidate for Colorectal Cancer via Dual Activities of Wnt/β-Catenin Signaling Inhibition and AMP-Activated Protein Kinase (AMPK) Activation” (J Med Chem, 2019).
Calls of active or inactive are those of the source. The calls are words filed in the database; no cut-off is given here.

Experiments:
[1] = test system: SW480; experiment: Growth inhibition of human SW480 cells at 50 uM by Cell-titer-fluor reagent based assay relative to control; format: functional; conditions: read-out: GI
[2] = target: AMP-activated protein kinase, AMPK (Homo sapiens) (UniProt P54646+O43741+P54619+Q9UGJ0+Q9Y478+Q13131+Q9UGI9); experiment: Activation of AMPK in HEK293 cells with Axin-1 knockdown assessed as increase in AMPK phosphorylation at T172 residue at 10 uM incubated for 24 hrs by Western blot analysis; format: cell-based
[3] = Inhibition of Wnt/beta-Catenin signaling in human SW620 cells incubated for 24 hrs by TCF/LEF dual-luciferase reporter assay; format: cell-based; conditions: SW-620, 24 h
In short: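 SW480 or SW620 cells seeded at 200,000/well and transiently transfected 24 h later with TOPflash firefly luciferase plus pRLTK-Renilla using lipofectamine 2000. After 16 h the medium was replaced with compound at a range of concentrations, three replicates each. Dual firefly/Renilla luciferase read 24 h later.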

[4] = test system: SW-620; experiment: Induction of Axin-1 protein expression in human SW620 cells by Western blot analysis; format: functional, cell-based
In short: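 SW620 cells in RPMI 1640 with 10% FBS, treated over a concentration range. Lysed in RIPA with protease inhibitors, 20 µL of 2 mg/mL protein run on 7.5% SDS-PAGE, transferred to nitrocellulose, blocked in 5% BSA. Rabbit primaries (Axin-1, ACC, pACC, AMPK, pAMPK at 1:1,000; β-actin 1:2,000) overnight at 4 °C, HRP secondary 1:8000 for 2 h, ECL.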

[5] = species: Homo sapiens; experiment: Inhibition of Wnt/beta-Catenin signaling in human SW620 cells assessed as reduction in c-Myc mRNA expression at 10 uM incubated for 24 hrs by real-time PCR analysis; format: cell-based
In short: (§1)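 SW620 cells (RPMI 1640, 10% FBS) in 6-well plates, incubated 24 h, then treated with compound at several concentrations, three replicates each, for 24 h. Total RNA isolated with Trizol/phenol-chloroform; 2 µg reverse transcribed; Wnt target gene mRNA quantified by PCR.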

[6] = species: Homo sapiens; experiment: Inhibition of Wnt/beta-Catenin signaling in human SW620 cells assessed as reduction in cyclinD1 mRNA expression at 10 uM incubated for 24 hrs by real-time PCR analysis; format: cell-based; in short: as §1
[7] = test system: SW-620; experiment: Inhibition of colony formation in human SW620 cells incubated for 14 days by crystal violet staining based assay; format: functional, cell-based
In short: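 SW480, SW620 or HT29 cells seeded at 300/well in 3 mL medium in 6-well plates with a concentration series of compound. After 14 days, fixed in 4% formaldehyde and stained with 0.5% crystal violet in 25% aqueous MeOH; colonies photographed.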

[8] = test system: SW480; experiment: Induction of apoptosis in human SW480 cells incubated for 48 hrs by AAD-7 and FITC-annexin-V staining based flow cytometry; format: functional, cell-based
[9] = test system: SW-620; experiment: Induction of apoptosis in human SW620 cells assessed as late apoptotic cells level at 1 uM incubated for 48 hrs by AAD-7 and FITC-annexin-V staining based flow cytometry (reference value: 7.6%); format: functional
[10] = test system: SW-620; experiment: Induction of apoptosis in human SW620 cells assessed as necrotic cells level at 1 uM incubated for 48 hrs by AAD-7 and FITC-annexin-V staining based flow cytometry (reference value: 0.027%); format: functional
[11] = test system: SW-620; experiment: Induction of apoptosis in human SW620 cells assessed as viable cells level at 3 uM incubated for 48 hrs by AAD-7 and FITC-annexin-V staining based flow cytometry (reference value: 73.8%); format: functional
[12] = test system: SW-620; experiment: Induction of apoptosis in human SW620 cells assessed as viable cells level at 10 uM incubated for 48 hrs by AAD-7 and FITC-annexin-V staining based flow cytometry (reference value: 73.8%); format: functional
[13] = target: Cyclin-dependent kinase 17 (Homo sapiens) (UniProt Q00537); experiment: Inhibition of CDK17 (unknown origin) at 1000 nM relative to control
Sequence of Cyclin-dependent kinase 17 (Homo sapiens) (Q00537 whole entry, looked up): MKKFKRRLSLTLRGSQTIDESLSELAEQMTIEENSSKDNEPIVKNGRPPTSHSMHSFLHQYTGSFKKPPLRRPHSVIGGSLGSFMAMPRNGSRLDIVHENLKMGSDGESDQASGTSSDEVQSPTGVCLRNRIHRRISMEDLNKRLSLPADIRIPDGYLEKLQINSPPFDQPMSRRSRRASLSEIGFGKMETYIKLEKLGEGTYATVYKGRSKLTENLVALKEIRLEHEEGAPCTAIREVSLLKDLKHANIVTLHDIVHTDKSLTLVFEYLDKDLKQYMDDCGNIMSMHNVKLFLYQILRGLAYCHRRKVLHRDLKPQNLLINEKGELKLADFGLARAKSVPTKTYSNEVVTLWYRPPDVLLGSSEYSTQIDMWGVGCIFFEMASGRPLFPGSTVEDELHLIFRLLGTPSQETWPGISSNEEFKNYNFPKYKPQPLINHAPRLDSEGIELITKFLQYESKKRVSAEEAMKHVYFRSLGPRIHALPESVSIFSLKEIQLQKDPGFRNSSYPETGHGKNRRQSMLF
In short: (§2)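 Single-concentration screen at 1000 nM against a 273-kinase panel, reported as percent inhibition.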

[14] = target: Glycogen synthase kinase-3 alpha (Homo sapiens) (UniProt P49840); experiment: Inhibition of GSK3A (unknown origin) at 1000 nM relative to control; in short: as §2
Sequence of Glycogen synthase kinase-3 alpha (Homo sapiens) (P49840 2-483 limits assumed): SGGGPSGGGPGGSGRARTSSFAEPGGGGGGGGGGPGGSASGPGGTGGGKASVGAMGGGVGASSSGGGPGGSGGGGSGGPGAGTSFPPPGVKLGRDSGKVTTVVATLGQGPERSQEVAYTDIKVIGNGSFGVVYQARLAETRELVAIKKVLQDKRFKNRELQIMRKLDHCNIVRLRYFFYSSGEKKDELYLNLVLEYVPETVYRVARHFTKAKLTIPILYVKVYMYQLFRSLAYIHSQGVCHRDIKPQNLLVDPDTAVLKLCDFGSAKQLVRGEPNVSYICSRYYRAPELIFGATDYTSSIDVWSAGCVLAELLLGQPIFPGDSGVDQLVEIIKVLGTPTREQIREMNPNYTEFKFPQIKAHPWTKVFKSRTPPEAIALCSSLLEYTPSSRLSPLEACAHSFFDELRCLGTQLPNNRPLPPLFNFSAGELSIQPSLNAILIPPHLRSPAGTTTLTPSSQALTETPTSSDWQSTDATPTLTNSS

[15] = target: High affinity nerve growth factor receptor (Homo sapiens) (UniProt P04629); experiment: Inhibition of NTRK1 (unknown origin) at 1000 nM relative to control; in short: as §2
Sequence of High affinity nerve growth factor receptor (Homo sapiens) (P04629 33-796 limits assumed): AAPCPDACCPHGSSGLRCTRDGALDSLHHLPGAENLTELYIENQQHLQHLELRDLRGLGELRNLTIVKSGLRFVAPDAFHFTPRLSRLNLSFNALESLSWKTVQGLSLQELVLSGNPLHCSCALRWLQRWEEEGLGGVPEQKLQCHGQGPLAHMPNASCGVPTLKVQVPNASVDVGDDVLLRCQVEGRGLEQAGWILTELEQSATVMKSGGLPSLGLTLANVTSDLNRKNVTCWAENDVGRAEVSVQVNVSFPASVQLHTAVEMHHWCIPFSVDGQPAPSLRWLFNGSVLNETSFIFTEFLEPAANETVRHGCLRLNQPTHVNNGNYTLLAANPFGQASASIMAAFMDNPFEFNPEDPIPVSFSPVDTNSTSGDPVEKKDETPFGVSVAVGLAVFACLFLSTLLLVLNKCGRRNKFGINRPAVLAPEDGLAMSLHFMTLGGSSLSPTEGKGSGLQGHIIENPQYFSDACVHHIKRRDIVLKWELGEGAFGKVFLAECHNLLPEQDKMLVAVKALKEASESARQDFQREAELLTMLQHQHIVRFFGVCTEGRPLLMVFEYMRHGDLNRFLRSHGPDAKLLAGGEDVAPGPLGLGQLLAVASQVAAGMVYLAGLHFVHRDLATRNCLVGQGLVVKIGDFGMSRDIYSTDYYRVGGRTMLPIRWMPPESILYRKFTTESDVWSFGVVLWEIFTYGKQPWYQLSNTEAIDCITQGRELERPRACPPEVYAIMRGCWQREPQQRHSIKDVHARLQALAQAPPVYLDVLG

[16] = target: Protein kinase C theta type (Homo sapiens) (UniProt Q04759); experiment: Inhibition of PRKCQ (unknown origin) at 1000 nM relative to control; in short: as §2
Sequence of Protein kinase C theta type (Homo sapiens) (Q04759 whole entry, looked up): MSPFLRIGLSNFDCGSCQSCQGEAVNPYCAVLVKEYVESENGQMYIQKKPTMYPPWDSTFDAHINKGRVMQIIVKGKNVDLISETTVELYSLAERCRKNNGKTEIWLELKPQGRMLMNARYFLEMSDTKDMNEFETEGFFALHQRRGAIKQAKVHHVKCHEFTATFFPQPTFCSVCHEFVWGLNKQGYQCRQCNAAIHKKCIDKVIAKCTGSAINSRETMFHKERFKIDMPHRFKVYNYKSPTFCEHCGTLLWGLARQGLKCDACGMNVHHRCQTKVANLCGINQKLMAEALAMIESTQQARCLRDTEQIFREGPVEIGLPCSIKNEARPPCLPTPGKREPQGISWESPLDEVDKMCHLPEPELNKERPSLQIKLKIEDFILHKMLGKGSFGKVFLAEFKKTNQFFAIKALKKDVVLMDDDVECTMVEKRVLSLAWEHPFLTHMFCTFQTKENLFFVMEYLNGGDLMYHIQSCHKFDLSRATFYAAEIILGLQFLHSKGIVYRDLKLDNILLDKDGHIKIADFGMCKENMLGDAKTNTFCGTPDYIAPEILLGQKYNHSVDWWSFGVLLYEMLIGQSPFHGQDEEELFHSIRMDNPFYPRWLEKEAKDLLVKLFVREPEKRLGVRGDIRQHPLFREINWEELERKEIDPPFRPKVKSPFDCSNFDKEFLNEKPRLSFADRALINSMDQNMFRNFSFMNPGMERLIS

[17] = target: Proto-oncogene tyrosine-protein kinase Src (Homo sapiens) (UniProt P12931); experiment: Inhibition of SRC (unknown origin) at 1000 nM relative to control; in short: as §2
Sequence of Proto-oncogene tyrosine-protein kinase Src (Homo sapiens) (P12931 2-536 limits assumed): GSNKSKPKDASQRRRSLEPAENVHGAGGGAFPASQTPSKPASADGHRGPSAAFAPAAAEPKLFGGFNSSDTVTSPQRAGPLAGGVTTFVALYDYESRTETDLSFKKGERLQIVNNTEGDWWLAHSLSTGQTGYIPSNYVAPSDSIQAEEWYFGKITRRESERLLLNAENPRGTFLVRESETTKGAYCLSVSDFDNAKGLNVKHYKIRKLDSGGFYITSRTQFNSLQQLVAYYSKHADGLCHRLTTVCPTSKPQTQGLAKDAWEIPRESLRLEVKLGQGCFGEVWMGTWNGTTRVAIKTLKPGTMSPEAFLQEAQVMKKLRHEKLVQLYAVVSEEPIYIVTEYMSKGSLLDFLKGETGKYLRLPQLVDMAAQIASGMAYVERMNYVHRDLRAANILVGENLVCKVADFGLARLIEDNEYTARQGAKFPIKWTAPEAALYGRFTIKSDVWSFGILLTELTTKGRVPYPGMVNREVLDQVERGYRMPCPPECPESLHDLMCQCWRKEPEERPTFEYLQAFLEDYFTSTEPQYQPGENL

[18] = Tmax in C57BL/6J mouse at 5 mg/kg, po by UPLC-MS analysis; format: ADME, organism-based; conditions: in vivo
In short: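 Male C57BL/6J mice, 2–3 months old, 23–26 g. Single 5 mg/kg dose in 5% Kolliphor in saline, IV (n = 3) or oral gavage (n = 5). Tail-vein blood taken at 0.25, 0.5, 1, 4, 8 and 12 h and centrifuged to plasma. Analysed by LC-MS/MS (QTRAP 4000, C18 column); parameters from non-compartmental analysis.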

[19] = Toxicity in C57BL/6 mouse assessed as effect on ALT level at 100 mg/kg/day, ip for 21 days; format: organism-based; conditions: in vivo, 504 h
[20] = Toxicity in C57BL/6 mouse assessed as effect on BUN level at 100 mg/kg/day, ip for 21 days; format: organism-based; conditions: in vivo, 504 h
[21] = Toxicity in C57BL/6 mouse assessed as effect on glucose level at 100 mg/kg/day, ip for 21 days; format: organism-based; conditions: in vivo, 504 h
[22] = Toxicity in C57BL/6 mouse assessed as effect on albumin level at 100 mg/kg/day, ip for 21 days; format: organism-based; conditions: in vivo, 504 h
[23] = test system: Mus musculus; experiment: Activation of AMPK in nude mouse xenografted with human SW620 cells assessed as increase in ACC phosphorylation at 50 mg/kg, ip QD for 32 consecutive days by Western blot analysis; format: functional, organism-based
In short: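 Nude mice carried subcutaneous SW620 xenografts (2×10^6 cells, right flank). Dosing began once mean tumor volume reached 100–200 mm³: 50 mg/kg ip once daily for 32 days, vehicle 10% DMSO/10% Kolliphor/80% saline. Tumors taken at day 32 and lysed in RIPA with protease inhibitors. Western blot with 20 µL of 2 mg/mL lysate on 7.5% SDS-PAGE, probed for pAMPK/AMPK or pACC/ACC, ECL detection.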

[24] = test system: Mus musculus; experiment: Inhibition of Wnt/beta-Catenin signaling in nude mouse xenografted with human SW620 cells assessed as reduction in Axin-2 mRNA expression at 50 mg/kg, ip QD for 32 consecutive days by RT-PCR analysis; format: organism-based; conditions: in vivo
In short: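 Six-week-old nude mice implanted subcutaneously in the right flank with 2×10^6 SW620 cells. Randomized at mean tumor volume 100–200 mm³, n = 6/group. Dosed IP once daily for 32 days at 10 or 50 mg/kg, or vehicle (10% DMSO, 10% Kolliphor, 80% saline). Tumors collected at day 32; Axin-2, MMP-7 and S100A4 expression measured by RT-PCR.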

Q: With Cc1c(C(=O)Nc2ccc3ccccc3n2)cnn1-c1ccccc1Br as the compound, how does the inhibition of growth at 50 µM [1] read?
A: > 50%

Q: And the Activity [2]?
A: inactive

Q: And the IC50 [3]?
A: 194 pM

Q: What about the Activity [4] of the same compound?
A: Dose-dependent effect

Q: What about the inhibition [5] of the same compound?
A: Active

Q: What about the inhibition [6] of the same compound?
A: Active

Q: What about the inhibition [7] of the same compound?
A: Dose-dependent effect

Q: What about the Activity [8] of the same compound?
A: Dose-dependent effect

Q: What about the Activity [9] of the same compound?
A: 9.43%

Q: What about the Activity [10] of the same compound?
A: 0%

Q: And the Activity [11]?
A: 45%

Q: And the Activity [12]?
A: 22.1%

Q: And the inhibition [13]?
A: Active

Q: And the inhibition [14]?
A: Active

Q: What about the inhibition [15] of the same compound?
A: Active

Q: What about the inhibition [16] of the same compound?
A: Active

Q: What about the inhibition [17] of the same compound?
A: Active

Q: And the Tmax [18]?
A: 18 min

Q: What about the Activity [19] of the same compound?
A: Non-Toxic

Q: And the Activity [20]?
A: Non-Toxic

Q: What about the Activity [21] of the same compound?
A: Non-Toxic

Q: And the Activity [22]?
A: Non-Toxic

Q: What about the Activity [23] of the same compound?
A: Active

Q: And the “inhibition (INH)” value [24]?
A: Active
